Measured values taken from ChEMBL document CHEMBL1909573, “Synthesis and biological evaluation of (2,5-dihydro-1H-pyrrol-1-yl)-2H-chromen-2-ones as free radical scavengers” (Eur J Med Chem, 2011).
The source made the active and inactive calls. No cut-off for these calls is given here.

Assays:
[1] = tested on: Radical scavenging activity; assay: Antioxidant activity assessed as DPPH free radical scavenging activity at 100 uM after 60 mins; assay type: functional
Procedure, shortened: (§1)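 Compound solutions in ethanol were mixed with an equal volume of DPPH in absolute ethanol, giving compound concentrations of 50 and 100. Ethanol served as the control. Absorbance at 517 nm was read after 20 and 60 min at room temperature. Each run was done at least in triplicate, with the SD of absorbance under 10% of the mean.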

[2] = tested on: Radical scavenging activity; assay: Antioxidant activity assessed as reduction in DPPH stable free radical at 50 uM after 20 mins; assay type: functional; procedure, shortened: as §1
[3] = tested on: Radical scavenging activity; assay: Antioxidant activity assessed as DPPH free radical scavenging activity at 100 uM after 20 mins; assay type: functional; procedure, shortened: as §1
Glycine max = assay: Inhibition of soybean lipoxygenase assessed as conversion of sodium linoleate to 13-hydroperoxylinoleic acid at 100 uM
Procedure, shortened: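 Soybean lipoxygenase was measured by UV absorbance. Runs were done at least in triplicate, with the SD of absorbance under 10% of the mean.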

[4] = Antioxidant activity assessed as hydroxyl radical scavenging activity at 100 uM after 30 mins; assay type: functional
[5] = tested on: Radical scavenging activity; assay: Antioxidant activity assessed as reduction in DPPH free radical at 50 uM after 60 mins; assay type: functional; procedure, shortened: as §1
[6] = tested on: Radical scavenging activity; assay: Antioxidant activity assessed as DPPH free radical scavenging activity at 100 uM; assay type: functional; procedure, shortened: as §1
[7] = Antioxidant activity assessed as inhibition of AAPH-induced lipid peroxidation at 100 uM; assay type: functional
[8] = Antioxidant activity assessed as inhibition of superoxide anion radical production at 100 uM after 2 mins by nitroblue tetrazolium method; assay type: functional
Procedure, shortened: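 This was a nitroblue tetrazolium assay. The mixture held […] in 19 mM phosphate buffer, pH 7.4. Compounds were preincubated 2 min before NADH was added. After 2 min at room temperature, absorbance at 560 nm was read against a PMS-containing blank. Runs were done at least in triplicate.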

Q: For `Cc1cc(=O)oc2cc(-n3cccc3)ccc12`, which Activity [1] is on record?
A: 14%

Q: And the Activity [2]?
A: inactive

Q: What about the Activity [3] of the same molecule?
A: 14%

Q: And the inhibition (Glycine max)?
A: 12%

Q: And the inhibition [4]?
A: 9%

Q: What about the Activity [5] of the same molecule?
A: inactive

Q: What about the Activity [6] of the same molecule?
A: Dose-dependent effect

Q: And the inhibition [7]?
A: 46%

Q: What about the inhibition [8] of the same molecule?
A: inactive

Q: What does the source list for `Cc1ccc2oc(=O)ccc2c1N1CC=CC1`?
A: Activity [1]: 5%; Activity [2]: inactive; Activity [3]: 5%; Activity [5]: inactive; Activity [6]: Dose-dependent effect; inhibition [7]: 57%; inhibition [8]: inactive

Q: Which results are given for `O=c1ccc2cc(N3CC=CC3)ccc2o1`?
A: Activity [1]: 71%; Activity [2]: inactive; Activity [3]: 49%; inhibition [4]: 90%; Activity [5]: inactive; inhibition [7]: 86%; inhibition [8]: inactive

Q: For `Cc1ccc2oc(=O)ccc2c1-n1cccc1`, which Activity [1] is on record?
A: 7%

Q: What about the Activity [2] of the same molecule?
A: inactive

Q: What about the Activity [3] of the same molecule?
A: 7%

Q: And the inhibition (Glycine max)?
A: 55.5%

Q: And the inhibition [4]?
A: 91%

Q: What about the Activity [5] of the same molecule?
A: inactive

Q: And the Activity [6]?
A: Dose-dependent effect

Q: And the inhibition [7]?
A: 71%

Q: And the inhibition [8]?
A: inactive

Q: What does the source list for `Cc1cc(=O)oc2cc(N3CC=CC3)ccc12`?
A: Activity [1]: 20%; Activity [2]: inactive; Activity [3]: 5%; inhibition (Glycine max): 28%; inhibition [4]: 85%; Activity [5]: inactive; inhibition [7]: 87%; inhibition [8]: inactive

Q: For `Cc1cc2ccc(=O)oc2cc1N1CC=CC1`, which Activity [1] is on record?
A: 7%

Q: And the Activity [2]?
A: inactive

Q: What about the Activity [3] of the same molecule?
A: 5%

Q: What about the inhibition (Glycine max) of the same molecule?
A: 52.5%

Q: And the inhibition [4]?
A: 41%

Q: And the Activity [5]?
A: inactive

Q: What about the Activity [6] of the same molecule?
A: Dose-dependent effect

Q: What about the inhibition [7] of the same molecule?
A: 24%

Q: What about the inhibition [8] of the same molecule?
A: inactive

Q: For `O=c1ccc2cc(-n3cccc3)ccc2o1`, which Activity [1] is on record?
A: 19%

Q: And the Activity [2]?
A: inactive

Q: What about the Activity [3] of the same molecule?
A: 18%

Q: What about the Activity [5] of the same molecule?
A: inactive

Q: And the Activity [6]?
A: Dose-dependent effect

Q: And the inhibition [7]?
A: 1%

Q: What about the inhibition [8] of the same molecule?
A: inactive

Q: Which results are given for `Cc1cc2oc(=O)ccc2cc1N1CC=CC1`?
A: Activity [1]: 10%; Activity [2]: inactive; Activity [3]: 9%; inhibition (Glycine max): 60%; inhibition [4]: 77%; Activity [5]: inactive; Activity [6]: Dose-dependent effect; inhibition [7]: 91%; inhibition [8]: inactive

Q: With `Cc1ccc2ccc(=O)oc2c1` as the molecule, how does the Activity [1] read?
A: 2%

Q: And the Activity [3]?
A: 2%

Q: And the inhibition (Glycine max)?
A: 89%

Q: What about the inhibition [4] of the same molecule?
A: 44%

Q: What about the Activity [6] of the same molecule?
A: Dose-dependent effect

Q: With `O=c1ccc2ccccc2o1` as the molecule, how does the Activity [1] read?
A: 21%

Q: And the Activity [3]?
A: 5%

Q: And the inhibition (Glycine max)?
A: 15%

Q: And the inhibition [4]?
A: 78%

Q: And the Activity [6]?
A: Dose-dependent effect

Q: For `CC(Cc1ccc(O)c(O)c1)C(C)Cc1ccc(O)c(O)c1` (stereo not drawn), which Activity [1] is on record?
A: 83%

Q: And the Activity [3]?
A: 81%

Q: What about the inhibition (Glycine max) of the same molecule?
A: 84%

Q: And the Activity [6]?
A: Dose-dependent effect

Q: Which inhibition [4] does the source give for `Cc1c(C)c2c(c(C)c1O)CCC(C)(C(=O)O)O2` (stereo not drawn) here?
A: 63%

Q: What about the Activity [6] of the same molecule?
A: Dose-dependent effect

Q: And the inhibition [7]?
A: 73%

Q: Which results are given for `Cc1cc2oc(=O)ccc2cc1-n1cccc1`?
A: Activity [1]: 14%; Activity [2]: inactive; Activity [3]: 14%; Activity [5]: inactive; Activity [6]: Dose-dependent effect; inhibition [8]: inactive

Q: With `O=c1cc(N2CC=CC2)c2ccccc2o1` as the molecule, how does the Activity [1] read?
A: 27%

Q: And the Activity [2]?
A: inactive

Q: What about the Activity [3] of the same molecule?
A: 8%

Q: And the inhibition (Glycine max)?
A: 43%

Q: What about the inhibition [4] of the same molecule?
A: 83%

Q: And the Activity [5]?
A: inactive

Q: What about the inhibition [7] of the same molecule?
A: 100%

Q: What about the inhibition [8] of the same molecule?
A: inactive

Q: For `Cc1cc2ccc(=O)oc2cc1-n1cccc1`, which Activity [1] is on record?
A: 13%

Q: What about the Activity [2] of the same molecule?
A: inactive

Q: What about the Activity [3] of the same molecule?
A: 13%

Q: What about the inhibition [4] of the same molecule?
A: 88%

Q: What about the Activity [5] of the same molecule?
A: inactive

Q: What about the Activity [6] of the same molecule?
A: Dose-dependent effect

Q: What about the inhibition [8] of the same molecule?
A: inactive
